Assay results reported in ChEMBL document CHEMBL1131003, “Nonsymmetric P2/P2' cyclic urea HIV protease inhibitors. Structure-activity relationship, bioavailability, and resistance profile of monoindazole-substituted P2 analogues” (J Med Chem, 1998).

Assays:
[1] = Peak plasma concentration was measured in dogs; format: ADME, organism-based, Canis lupus familiaris; conditions: dog
[2] = Oral bioavailability in dog (dose 10 mg/kg); format: ADME, organism-based, Canis lupus familiaris; conditions: in vivo
Procedure, shortened: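 Dogs, n = 3 per group, given 10 mg/kg in a propylene glycol/polyethylene glycol 400/water formulation, dosed orally and intravenously. F% = AUC po/AUC iv, with AUC from time zero to infinity of the plasma concentration-time curve, normalized for dose.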

MT2 = assay: Antiviral potency evaluated by measuring accumulation of viral RNA transcripts 3 days after infection of MT-2 cells with HIV-1 RF; format: functional; conditions: Homo sapiens, MT2, 72 h
[3] = target: Human immunodeficiency virus type 1 protease (Human immunodeficiency virus 1, UniProt Q72874); assay: Inhibitory activity against HIV protease
Procedure, shortened: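 Ki for HIV protease, measured by cleavage of a fluorescent substrate with HPLC analysis, following the earlier method.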

[4] = target: Human immunodeficiency virus type 1 protease (Human immunodeficiency virus 1) (UniProt Q72874); assay: Antiviral activity against mutant virus HIV-1 mutant (84V) strain; format: functional
Procedure, shortened: (§1)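 I84V single and I84V/V82F double mutant HIV-1, both from in vitro selection under a cyclic urea inhibitor. IC90 measured by yield reduction assay.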

[5] = target: Human immunodeficiency virus type 1 protease (Human immunodeficiency virus 1) (UniProt Q72874); assay: Antiviral activity against mutant virus HIV-1 mutant (84V/82F) strain; format: functional; procedure, shortened: as §1
[6] = target: Human immunodeficiency virus type 1 protease (Human immunodeficiency virus 1) (UniProt Q72874); assay: Antiviral activity against ritonavir virus (HIV-1 mutated at 46I/63P/71V/82F/84V and resistant to ritonavir); format: functional
Procedure, shortened: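 Mutant HIV-1 viruses carrying protease substitutions seen in ritonavir- or indinavir-treated patient isolates; the ritonavir virus carries 46I/63P/71V/82F/84V. IC90 read from a viral p24 readout, following the earlier method.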

[7] = target: Human immunodeficiency virus type 1 protease (Human immunodeficiency virus 1) (UniProt Q72874); assay: Antiviral activity against indinavir virus (HIV-1 mutated at 10R/63P/71V/82T/84V and resistant to indinavir)

| Structure (SMILES) | Cmax [1] | bioavailability [2] | IC90 (MT2) | Ki [3] | IC90 mutant/IC90 WT [4] | IC90 mutant/IC90 WT [5] | IC90 mutant/IC90 WT [6] | IC90 mutant/IC90 WT [7] |
| --- | --- | --- | --- | --- | --- | --- | --- | --- |
| CC(=O)c1cccc(CN2C(=O)N(Cc3ccc4[nH]ncc4c3)[C@H](Cc3ccccc3)[C@H](O)[C@@H](O)[C@H]2Cc2ccccc2)c1 | 1.3 µM | 25% | 15 nM | 0.036 nM | – | – | – | – |
| CNc1cc(CN2C(=O)N(Cc3ccc4[nH]ncc4c3)[C@H](Cc3ccccc3)[C@H](O)[C@@H](O)[C@H]2Cc2ccccc2)ccc1F | 0.67 µM | 14% | 7 nM | 0.027 nM | – | – | – | – |
| O=C(Nc1ncc[nH]1)c1cccc(CN2C(=O)N(Cc3cccc(C(=O)Nc4ncc[nH]4)c3)[C@H](Cc3ccccc3)[C@H](O)[C@@H](O)[C@H]2Cc2ccccc2)c1 | – | – | 60 nM | – | 0.7 | 0.7 | 0.2 | 0.4 |
| O=C(Nc1nccs1)c1cccc(CN2C(=O)N(Cc3ccc4[nH]ncc4c3)[C@H](Cc3ccccc3)[C@H](O)[C@@H](O)[C@H]2Cc2ccccc2)c1 | – | – | 8 nM | 0.016 nM | 2 | 22 | 9 | 7.3 |
| Nc1ccc(CN2C(=O)N(Cc3ccc4[nH]ncc4c3)[C@H](Cc3ccccc3)[C@H](O)[C@@H](O)[C@H]2Cc2ccccc2)cc1 | 10.6 µM | 100% | 11 nM | 0.03 nM | 31 | 240 | 170 | – |
| Nc1cccc(CN2C(=O)N(Cc3ccc4[nH]ncc4c3)[C@H](Cc3ccccc3)[C@H](O)[C@@H](O)[C@H]2Cc2ccccc2)c1 | 7.2 µM | 93% | 11 nM | 0.03 nM | 6.8 | 200 | 75 | 20 |
| CNc1cccc(CN2C(=O)N(Cc3ccc4[nH]ncc4c3)[C@H](Cc3ccccc3)[C@H](O)[C@@H](O)[C@H]2Cc2ccccc2)c1 | 8 µM | 92% | 8 nM | 0.039 nM | – | – | – | – |
| O=C1N(Cc2ccc(CO)cc2)[C@H](Cc2ccccc2)[C@H](O)[C@@H](O)[C@@H](Cc2ccccc2)N1Cc1ccc(CO)cc1 [DMP-323] | – | – | 57 nM | – | 28 | 97 | 93 | 18 |
